Data reported in ChEMBL document CHEMBL1137451, “Synthesis and evaluation of antifungal properties of a series of the novel 2-amino-5-oxo-4-phenyl-5,6,7,8-tetrahydroquinoline-3-carbonitrile and its analogues” (Bioorg Med Chem, 2007).
Calls of active or inactive are those of the source. No cut-off for these calls is given here.

Assays:
Candida albicans [1] = experiment: Antifungal activity against Candida albicans 2 at 40 ug/disc after 24 hrs by disc diffusion method; format: functional; details: for zone of inhibition at 40 µg/disc: read-out: IZ
Summary of the method: (§1)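 Yeast suspensions (C. albicans strains 1, 2) and mycelial suspensions (F. oxysporum strains 1, 2; Mucor sp.) spread on YPG (0.3% yeast extract, 0.5% peptone, 1% glucose) or PDA agar. Compound applied on filter-paper discs at the stated amount; 28 °C, 24 h. Read-out is inhibition zone diameter. Controls: 50% v/v DMSO vehicle, cycloheximide, amphotericin B.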

Mucor [2] = experiment: Antifungal activity against Mucor at 40 ug/disc after 24 hrs by disc diffusion method; format: functional; details: for zone of inhibition at 40 µg/disc: read-out: IZ; summary of the method: as §1
Candida albicans [3] = experiment: Antifungal activity against Candida albicans 1 at 60 ug/disc after 24 hrs by disc diffusion method; format: functional; details: read-out: IZ; summary of the method: as §1
Fusarium oxysporum [4] = experiment: Antifungal activity against Fusarium oxysporum 2 at 100 ug/disc after 24 hrs by disc diffusion method; format: functional; details: read-out: IZ; summary of the method: as §1
Benjaminiella poitrasii [5] = experiment: Inhibition of Benjaminiella poitrasii chitin synthase at 4 ug/mL
Summary of the method: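 Chitin synthase from Benjaminiella poitrasii measured with and without compound at 4 µg/ml, using a non-radioactive chitin synthase assay. Nikkomycin Z used as reference.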

Fusarium oxysporum [6] = experiment: Antifungal activity against Fusarium oxysporum 2 after 24 hrs by disc diffusion method; format: functional
Summary of the method: (§2)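 Disc diffusion on Candida albicans strains 1 and 2 (yeast suspension), Fusarium oxysporum strains 1 and 2 and Mucor sp. (mycelial suspension), spread on YPG or PDA agar. Compound at graded amounts per filter-paper disc, 28 °C for 24 h. MIC taken as the lowest amount giving a 2 mm inhibition zone. Controls: 50% v/v DMSO vehicle, cycloheximide, amphotericin B.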

Mucor [7] = experiment: Antifungal activity against Mucor at 100 ug/disc after 24 hrs by disc diffusion method; format: functional; details: for zone of inhibition at 100 µg/disc: read-out: IZ; summary of the method: as §1
Benjaminiella poitrasii [8] = experiment: Inhibition of yeast hypha transition at 20 ug/mL after 4 hrs
Fusarium oxysporum [9] = experiment: Antifungal activity against Fusarium oxysporum 2 at 40 ug/disc after 24 hrs by disc diffusion method; format: functional; details: for zone of inhibition at 40 µg/disc: read-out: IZ; summary of the method: as §1
Fusarium oxysporum [10] = experiment: Antifungal activity against Fusarium oxysporum 1 after 24 hrs by disc diffusion method; format: functional; summary of the method: as §2
Candida albicans [11] = experiment: Antifungal activity against Candida albicans 2 at 100 ug/disc after 24 hrs by disc diffusion method; format: functional; details: read-out: IZ; summary of the method: as §1
Fusarium oxysporum [12] = experiment: Antifungal activity against Fusarium oxysporum 2 at 60 ug/disc after 24 hrs by disc diffusion method; format: functional; details: for zone of inhibition at 60 µg/disc: read-out: IZ; summary of the method: as §1
Candida albicans [13] = experiment: Antifungal activity against Candida albicans 2 at 60 ug/disc after 24 hrs by disc diffusion method; format: functional; details: read-out: IZ; summary of the method: as §1
Mucor [14] = experiment: Antifungal activity against Mucor at after 24 hrs by disc diffusion method; format: functional; summary of the method: as §2
Fusarium oxysporum [15] = experiment: Antifungal activity against Fusarium oxysporum 1 at 100 ug/disc after 24 hrs by disc diffusion method; format: functional; details: read-out: IZ; summary of the method: as §1
Candida albicans [16] = experiment: Antifungal activity against Candida albicans 1 after 24 hrs by disc diffusion method; format: functional; summary of the method: as §2
Candida albicans [17] = experiment: Antifungal activity against Candida albicans 1 at 40 ug/disc after 24 hrs by disc diffusion method; format: functional; details: for zone of inhibition at 40 µg/disc: read-out: IZ; summary of the method: as §1
Candida albicans [18] = experiment: Antifungal activity against Candida albicans 2 after 24 hrs by disc diffusion method; format: functional; summary of the method: as §2
Fusarium oxysporum [19] = experiment: Antifungal activity against Fusarium oxysporum 1 at 60 ug/disc after 24 hrs by disc diffusion method; format: functional; details: for zone of inhibition at 60 µg/disc: read-out: IZ; summary of the method: as §1
Candida albicans [20] = experiment: Antifungal activity against Candida albicans 1 at 100 ug/disc after 24 hrs by disc diffusion method; format: functional; details: read-out: IZ; summary of the method: as §1
Fusarium oxysporum [21] = experiment: Antifungal activity against Fusarium oxysporum 1 at 40 ug/disc after 24 hrs by disc diffusion method; format: functional; details: for zone of inhibition at 40 µg/disc: read-out: IZ; summary of the method: as §1
Mucor [22] = experiment: Antifungal activity against Mucor at 60 ug/disc after 24 hrs by disc diffusion method; format: functional; details: for zone of inhibition at 60 µg/disc: read-out: IZ; summary of the method: as §1

Row | SMILES | zone of inhibition at 40 µg/disc (Candida albicans [1]) [mm] | Activity (Mucor [2]) | zone of inhibition at 60 µg/disc (Candida albicans [3]) [mm] | zone of inhibition at 100 µg/disc (Fusarium oxysporum [4]) [mm] | inhibition (Benjaminiella poitrasii [5]) [%] | MIC (Fusarium oxysporum [6]) [µg/disc] | zone of inhibition at 100 µg/disc (Mucor [7]) [mm] | inhibition at 20 µg/mL (Benjaminiella poitrasii [8]) [%] | MIC (Fusarium oxysporum [10]) [µg/disc] | zone of inhibition at 100 µg/disc (Candida albicans [11]) [mm] | zone of inhibition at 60 µg/disc (Fusarium oxysporum [12]) [mm] | zone of inhibition at 60 µg/disc (Candida albicans [13]) [mm] | MIC (Mucor [14]) [µg/disc] | zone of inhibition at 100 µg/disc (Fusarium oxysporum [15]) [mm] | MIC (Candida albicans [16]) [µg/disc] | zone of inhibition at 40 µg/disc (Candida albicans [17]) [mm] | MIC (Candida albicans [18]) [µg/disc] | zone of inhibition at 60 µg/disc (Fusarium oxysporum [19]) [mm] | zone of inhibition at 100 µg/disc (Candida albicans [20]) [mm] | zone of inhibition at 60 µg/disc (Mucor [22]) [mm] | also measured
1 | Cc1ccc(-c2c(C#N)c(N)nc3c2C(=O)CCC3)cc1 | 3 | inactive | 4 | 7 | 91 | 40 | 14 | 90 | 40 | 7 | 3 | 4 | 60 | 7 | 40 | 3 | 40 | 3 | 7 | 10 | zone of inhibition at 40 µg/disc (Fusarium oxysporum [9]): 2 mm; zone of inhibition at 40 µg/disc (Fusarium oxysporum [21]): 2 mm
2 | N#Cc1c(N)nc2c(c1-c1ccc(Cl)cc1)C(=O)CCC2 | 2 | inactive | 3 | 7 | 81 | 60 | 10 | 95 | 60 | 5 | 4 | 3 | 60 | 7 | 40 | 2 | 40 | 4 | 5 | 7 | Activity (Fusarium oxysporum [9]): inactive; Activity (Fusarium oxysporum [21]): inactive
3 | N#Cc1c(N)nc2c(c1-c1ccc(F)cc1)C(=O)CCC2 | 2 | inactive | 4 | 7 | 81 | 40 | 12 | 95 | 40 | 6 | 3 | 4 | 60 | 7 | 40 | 2 | 40 | 3 | 6 | 9 | Activity (Fusarium oxysporum [9]): inactive; Activity (Fusarium oxysporum [21]): inactive
4 | N#Cc1c(N)nc2c(c1-c1cccc(N)c1)C(=O)CCC2 |  |  | 3 | 5 | 76 | 40 | 10 | 95 | 40 | 6 | 3 | 3 | 40 | 5 | 60 |  | 60 | 3 | 6 | 7 | Activity (Candida albicans [1]): inactive; zone of inhibition at 40 µg/disc (Mucor [2]): 5 mm; zone of inhibition at 40 µg/disc (Fusarium oxysporum [9]): 2 mm; Activity (Candida albicans [17]): inactive; zone of inhibition at 40 µg/disc (Fusarium oxysporum [21]): 2 mm
5 | CC(=O)N(C(C)=O)c1nc2c(c(-c3ccc(C)cc3)c1C#N)C(=O)CCC2 |  |  | 4 | 4 | 61 | 60 | 10 | 90 | 60 | 6 | 2 | 4 | 40 | 4 | 60 |  | 60 | 2 | 6 | 7 | Activity (Candida albicans [1]): inactive; zone of inhibition at 40 µg/disc (Mucor [2]): 3 mm; Activity (Fusarium oxysporum [9]): inactive; Activity (Candida albicans [17]): inactive; Activity (Fusarium oxysporum [21]): inactive
6 | N#Cc1c(N)nc2c(c1-c1ccccc1Cl)C(=O)CCC2 |  | inactive | 2 | 6 | 86 | 40 | 10 | 95 | 40 | 4 | 3 | 2 | 60 | 6 | 60 |  | 60 | 3 | 4 | 7 | Activity (Candida albicans [1]): inactive; zone of inhibition at 40 µg/disc (Fusarium oxysporum [9]): 2 mm; Activity (Candida albicans [17]): inactive; zone of inhibition at 40 µg/disc (Fusarium oxysporum [21]): 2 mm
7 | N#Cc1c(N)nc2c(c1-c1cccc(NC(=O)Nc3cccc(-c4c(C#N)c(N)nc5c4C(=O)CCC5)c3)c1)C(=O)CCC2 | 3 | inactive | 3 | 6 | 91 | 60 |  | 95 | 60 | 7 | 2 | 3 |  | 6 | 40 | 3 | 40 | 2 | 7 |  | Activity (Mucor [7]): inactive; Activity (Fusarium oxysporum [9]): inactive; Activity (Fusarium oxysporum [21]): inactive; Activity (Mucor [22]): inactive
8 | COc1ccc(NC(=O)Nc2cccc(-c3c(C#N)c(N)nc4c3C(=O)CCC4)c2)cc1 | 2 | inactive | 3 | 2 | 71 | 100 |  | 95 | 100 | 6 |  | 3 |  | 2 | 40 | 2 | 40 |  | 6 |  | Activity (Mucor [7]): inactive; Activity (Fusarium oxysporum [9]): inactive; Activity (Fusarium oxysporum [12]): inactive; Activity (Fusarium oxysporum [19]): inactive; Activity (Fusarium oxysporum [21]): inactive; Activity (Mucor [22]): inactive
